# Sampled rows, rich in hits. Any-hit rate of the full collection: about 4.1%.
# KCC2 mod – KCC2 (human) Cl- transport modulation. 190,000 tested, 2.2% active. B-score of Tl+ flux slope (higher = more flux/activation; lower = inhibition) at 10 µM. KCC2 cells, thallium flux FluoZin-2 fluorescence;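 active means thallium flux slope and its plate-corrected score both differing from the plate sample mean at a set confidence after two filtering rounds, in either direction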;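 further: slope of fluorescence scaled to starting intensity during 10 to 20 s after thallium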
# KCNQ1 act – human KCNQ1 channel potentiation or activation; P51787; CHO-K1 KCNQ1, thallium flux FluxOR fluorescence; active compounds read high; B-score at 10 µM; 310,000 tested, 0.35% active; AID 2648;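 active means fluorescence ratio B-score, a plate-corrected score, at least three library SD, with initial intensity B-score within 5 SD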
#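 Schedule – 37 °C overnight plating, 90-min dark dye load, 20-min compound pretreatment · System – stable KCNQ1 CHO-K1 line · Probe or stimulus – thallium- and potassium-containing depolarizing buffer · Measured by – kinetic FluxOR fluorescence, 10 s baseline plus 110 s post-stimulus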
# KCNK9 inh – inhibitors of human KCNK9 two-pore domain potassium channel. B-score at 10 µM. 310,000 tested, 1.2% active. Q9NPC2. HEK293 KCNK9, FluxOR thallium flux fluorescence; active compounds read low;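 active means ratio B-score over 3 SD below the library mean, with starting fluorescence within 5 SD of its mean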;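 further: negative B-score means less thallium flux so channel inhibition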
# KCNK3 inh – human KCNK3 channel inhibition, primary screen | 340,000 tested, 0.84% active | CHO-KCNK3 thallium flux, FluxOR fluorescence; active compounds read low | B-score at 10 µM | AID 602410;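 active means B-score under library mean minus 4 SD, starting fluorescence ratio at most library mean plus 5 SD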;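 further: more negative B-score means stronger inhibition of thallium flux through KCNK3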
# hERG rescue – compounds protecting human hERG from proarrhythmic drug block | Q12809 | CHO-hERG, FluxOR thallium flux, dofetilide IC70 present | activation (rescue from dofetilide block), less the hit threshold, % at 10 µM | 310,000 tested, 0.51% active | AID 1511;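 active means activation above the mean of controls blocked by dofetilide plus 5 SD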;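 further: thallium influx through hERG after potassium depolarization seen as dye fluorescence rise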
# KCNQ1 block – inhibitors of human KCNQ1 potassium channel; P51787; CHO-K1 KCNQ1, FluxOR thallium flux fluorescence; active compounds read high; B-score at 10 µM; 310,000 tested, 1.3% active;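 active means compounds whose thallium flux B-score, printed positive for inhibition, exceeds three library SD while starting fluorescence stays within three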;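 further: channel opened by potassium depolarization with thallium stimulus after 20 min compound exposure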
# KCNQ1 block val – reconfirmed blocker of the human KCNQ1 potassium channel. shares compounds with KCNQ1 block. KCNQ1 cell line, FluxOR thallium flux fluorescence. inhibition, % at 10 µM. 1,600 tested, 93% active. AID 588353;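 active means primary screen active, with duplicate mean exceeding buffer control mean plus 3 SD of buffer wells, cut at about 28% in these data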
# CHO Tl flux – activity in parental CHO cells lacking KCNQ1; shares compounds with KCNQ1 block; parental CHO-K1, FluxOR thallium flux fluorescence ratio; active compounds read low; zero means no signal rise above baseline; fluorescence ratio (Tl flux) at 10 µM; 1,600 tested, 21% active;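 active means mean of duplicate thallium-flux fluorescence ratios in parental host cells more than 5 SD below the buffer control mean, cut at about 0.38 in these data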;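 further: ratio is peak minus minimum fluorescence divided by baseline fluorescence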
# KCNQ1 ephys val – blocks human KCNQ1 current in automated patch clamp; KCNQ1-CHO cells; 490 tested, 20% active; AID 624120; calls only at 10 µM; shares compounds with KCNQ1 block;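 active means KCNQ1 current drop exceeding 3 SD of negative control wells, seen in both duplicate runs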;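 further: steady state current during a 2 s step from -80 to +40 mV; negative values mean current inhibition and positive values mean potentiation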
# KCNQ2 spec – rat KCNQ2 inhibition in KCNQ1 inhibitor specificity screen | shares compounds with KCNQ1 block | KCNQ2 cells, FluxOR thallium flux fluorescence | inhibition, % at 10 µM | 1,600 tested, 71% active | AID 651746;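 active means mean percent inhibition of the KCNQ2 thallium signal more than 5 SD above the buffer-only control wells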;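 further: KCNQ2 expressed in CHO cells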
# KCNQ1 KCNE1 spec – human KCNQ1/KCNE1 inhibition in KCNQ1 specificity screen; shares compounds with KCNQ1 block; KCNQ1/KCNE1 cells, FluxOR thallium flux fluorescence; inhibition, % at 10 µM; 1,600 tested, 77% active; AID 652147;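 active means mean percent inhibition of duplicate wells above the buffer-only control mean plus 3 SD of those controls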
# Target sequence (P51787 whole entry, looked up): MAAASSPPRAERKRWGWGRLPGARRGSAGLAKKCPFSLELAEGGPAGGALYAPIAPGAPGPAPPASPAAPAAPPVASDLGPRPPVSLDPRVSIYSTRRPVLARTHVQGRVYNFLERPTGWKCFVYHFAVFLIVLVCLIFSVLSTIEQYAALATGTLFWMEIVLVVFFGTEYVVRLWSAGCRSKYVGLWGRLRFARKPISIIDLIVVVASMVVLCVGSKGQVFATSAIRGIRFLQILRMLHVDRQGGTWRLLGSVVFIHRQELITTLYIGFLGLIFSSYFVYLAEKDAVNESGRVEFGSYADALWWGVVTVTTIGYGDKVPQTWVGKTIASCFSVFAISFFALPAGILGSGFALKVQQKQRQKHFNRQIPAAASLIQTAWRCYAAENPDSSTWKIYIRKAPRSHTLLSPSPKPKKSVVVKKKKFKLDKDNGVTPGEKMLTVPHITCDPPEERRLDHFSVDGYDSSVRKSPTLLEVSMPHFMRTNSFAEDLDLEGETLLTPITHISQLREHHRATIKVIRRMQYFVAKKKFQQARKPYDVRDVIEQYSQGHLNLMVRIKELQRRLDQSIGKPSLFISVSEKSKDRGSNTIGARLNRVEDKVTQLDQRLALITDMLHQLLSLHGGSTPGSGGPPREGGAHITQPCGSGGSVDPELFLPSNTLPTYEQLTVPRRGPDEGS
# KCNK9 block conf – human KCNK9 inhibitor confirmation. shares compounds with KCNK9 inh. HEK293 KCNK9 cells, FluxOR thallium flux fluorescence. inhibition, % at 10 µM. 4,900 tested, 43% active;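 active means thallium signal inhibited by more than 5 SD of the compound-free buffer control wells, on both duplicate plates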
# Kir21 sel – tests whether KCNK9 modulators also affect mouse Kir2.1; shares compounds with KCNK9 inh; Kir2.1 cells, FluxOR thallium flux fluorescence; inhibition, % at 10 µM; 4,900 tested, 4% active;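 active means thallium signal drop more than 5 SD beyond the mean of the no-compound control wells, seen in both duplicate plates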;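 further: signal is fluorescence rise after thallium addition divided by baseline fluorescence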
# HEK293 Tl ctr – second counter-screen for KCNK9 modulators: effect in non-induced cells. shares compounds with KCNK9 inh. non-induced KCNK9-HEK293, FluxOR thallium flux. inhibition, % at 10 µM. 4,900 tested, 40% active. AID 492997;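 active means thallium signal drop beyond 5 SD of the untreated control mean, on both duplicate plates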
# Hits are given with their value; 0 = inactive; - = no result given; + = active, no number.
SMILES,KCC2 mod,KCNQ1 act,KCNK9 inh,KCNK3 inh,hERG rescue,KCNQ1 block,KCNQ1 block val,CHO Tl flux,KCNQ2 spec,KCNQ1 KCNE1 spec,KCNK9 block conf,Kir21 sel,HEK293 Tl ctr,others
CC(C)Oc1cccc(C(=O)C2CCCN(Cc3cccn3-c3ccccn3)C2)c1 (stereo not given),0,0,0,0,0,8,52,0,76%,0,0,0,0,
O=CN1CCN(S(=O)(=O)c2ccc(S(=O)(=O)NC3CCCCC3)cc2)CC1,-,0,0,0,0,0,-,-,-,-,-,-,-,
COC(=O)CCN(C(=O)c1cc([N+](=O)[O-])cc([N+](=O)[O-])c1)c1ccccn1,0,0,0,0,0,0,-,-,-,-,-,-,-,
O=C(CSc1nnc2c(n1)[nH]c1ccccc12)NCc1ccccc1F,-,0,0,0,0,0,-,-,-,-,-,-,-,
Cc1sc2nc(C3CCCCC3)nc(SCC(=O)N3CC(=O)Nc4ccccc43)c2c1C,-,0,0,0,0,0,-,-,-,-,-,-,-,
CC1Cc2cc(/C(O)=C3/C(=O)C(=O)N(CCCn4ccnc4)C3c3ccc(F)cc3)ccc2O1 (stereo not given),-,0,0,0,0,0,-,-,-,-,-,-,-,
CC(C)(C)[C@@H]1CCC(=O)N(CC[C@H](Sc2ccc(Br)cc2)c2ccccc2)CC1,-,-,-,0,-,-,-,-,-,-,-,-,-,
CC(C)(CN1CCN(Cc2ccccc2)CC1)NS(=O)(=O)c1ccccc1,0,0,0,0,0,0,-,-,-,-,-,-,-,
O=C(COc1ccc2ccccc2c1Br)N1CCCCC1,-,0,0,0,0,0,-,-,-,-,-,-,-,
Cc1cc(C(=O)NNC(=O)c2ccc(C(F)(F)F)cc2)no1,0,0,0,0,0,0,-,-,-,-,-,-,-,
CCN(CC)S(=O)(=O)c1cccc(NC(=O)Nc2cccc(C(F)(F)F)c2)c1,0,0,0,0,0,11,158,0.3,121%,127%,0,0,0,
O=C(c1ccc(Cl)c(Cl)c1)N(Cc1ccco1)c1ccc(O)cc1,0,0,-11,0,0,7,84,0,106%,118%,40%,32%,42%,
CCN1C(c2ccccc2)C(C)C(=O)C(C)C1c1ccccc1 (stereo not given),0,0,0,0,0,8,120,0,89%,128%,0,0,0,KCNQ1 ephys val=0
CCOc1ccc(NC(=O)c2cc(F)c(F)cc2Cl)cc1OCC,0,0,0,0,0,0,-,-,-,-,-,-,-,
CC(=O)n1c2c(c3ccccc31)OC(N)=C(C#N)C2c1ccc(C(C)C)cc1 (stereo not given),0,0,-9.2,0,0,8,114,0,101%,154%,33%,0,38%,KCNQ1 ephys val=0
CCCCn1c(/N=C/c2ccc(N(C)C)cc2)nc2ccccc21,0,0,-12,-11,0,11,170,0.3,135%,94%,30%,0,55%,
CCOC(=O)c1c(-c2ccccc2)csc1NC(=S)N(CC)CC,0,0,-8.2,0,0,7,126,0,106%,145%,46%,0,28%,KCNQ1 ephys val=0
S=C(Nc1ccc(Cc2ccncc2)cc1)Nc1cccc(Cl)c1,0,0,0,0,0,8,68,0,86%,37%,0,0,0,
Cc1cccc(N2CCN(C(=O)COc3ccc4c(c3)CCC4)CC2)c1C,0,0,0,0,0,6,102,0,100%,109%,0,0,0,KCNQ1 ephys val=0
N#CCC(=O)Nc1ccc(C(=O)OCC(=O)Nc2ccccc2Sc2ccccc2)cc1,0,0,-9.1,0,0,6,99,0,91%,153%,50%,0,34%,KCNQ1 ephys val=+
CCCc1nc(SCC(=O)N2CCC(Cc3ccccc3)CC2)c2c(=O)n(C)c(=O)n(C)c2n1,0,0,0,0,0,6,98,0,0,0,0,0,0,
Cc1cccc(Oc2nc(CN3CCOCC3)nc3sc4c(c23)CCCC4)c1,0,0,0,0,0,0,-,-,-,-,0,0,0,
O=C(O)C(Cc1ccccc1)N1C(=O)c2cccc3cccc(c23)C1=O (stereo not given),0,0,0,0,0,0,-,-,-,-,-,-,-,
O=C(c1nc2ccc(Cl)cn2c1CNCC[C@@H]1C[C@@H]2C=C[C@H]1C2)N1CCCCCCC1,0,0,0,0,0,9,98,0,82%,84%,0,0,0,KCNQ1 ephys val=0
COc1cc(NC(=O)C2CC(=O)N(CCc3ccc(F)cc3)C2)cc(OC)c1OC (stereo not given),-,0,0,0,0,0,-,-,-,-,-,-,-,
SMILES,KCC2 mod,KCNQ1 act,KCNK9 inh,KCNK3 inh,hERG rescue,KCNQ1 block,KCNQ1 block val,CHO Tl flux,KCNQ2 spec,KCNQ1 KCNE1 spec,KCNK9 block conf,Kir21 sel,HEK293 Tl ctr,others
Cc1ccc(C(=O)/C=C\NCc2ccccc2)cc1,-,0,0,0,0,0,-,-,-,-,-,-,-,
CS(=O)(=O)N1CCCCC1CCN1CCCCC1 (stereo not given),-,-,-,0,-,-,-,-,-,-,-,-,-,
CN1CCN(C(=O)c2cc3nc(-c4ccc(F)cc4)cc(C(F)(F)F)n3n2)CC1,-,0,0,0,0,0,-,-,-,-,-,-,-,
Cc1nc(NS(=O)(=O)c2ccc(Cl)s2)c2c3c(sc2n1)CCCC3,0,0,0,0,0,7,79,0,0,66%,0,0,0,
Cc1ccc(S(=O)(=O)N2CCN(Cc3ccccc3C(F)(F)F)CC2)cc1,0,0,0,0,0,10,85,0,94%,94%,0,0,0,
Cc1cccc2c1cnn2C(=O)CCC(=O)N1CC(C)CC(C)C1 (stereo not given),-,0,0,0,0,11,25,0,72%,0,0,0,0,
CCOC(=O)c1sc2nc(CC(=O)OC)nc(N3CCN(c4ccccn4)CC3)c2c1C,0,0,0,0,0,8,112,0,110%,140%,0,0,0,KCNQ1 ephys val=0
CCn1c(=O)n(CC)c2cc(N3CCCC3)c(NC(=O)c3cc(Br)ccc3OC)cc21,-,0,-18,-,0,9,162,0.33,123%,+,72%,0,0,
